According to ChEMBL document CHEMBL4130550, “Antiproliferative Dimeric Aporphinoid Alkaloids from the Roots of Thalictrum cultratum” (J Nat Prod, 2017):

Columns and labels:
HL-60 [1] = assay: Antiproliferative activity against human HL60 cells after 72 hrs by tryphan blue staining based hematocytometric method; type: functional, cell-based; conditions: HL-60, 72 h
Outline: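 HL-60 (ATCC) in RPMI-1640 with 10% heat-inactivated FBS, 1 mM glutamine and penicillin/streptomycin, 37 °C, 5% CO2. Cells at 4.5 × 10^4 cells/mL are exposed to a concentration gradient (DMSO stock diluted in absolute EtOH) for 72 h. Trypan blue is added and total cells are counted on a hematocytometer. IC50 is the mean of three parallel experiments. Negative reference is 0.1% DMSO.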

PC-3 [2] = assay: Antiproliferative activity against human PC3 cells by MTT assay; type: functional, cell-based
Outline: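 PC-3 (ATCC) in supplemented RPMI-1640 with 10% FBS at 37 °C, 5% CO2. Log-phase cells get graded concentrations in triplicate. MTT (5 mg/mL solution) is added for a further 4 h, then dissolved in DMSO and read at 490 nm. IC50 is from the average of three parallel experiments. Negative reference is 0.1% DMSO.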

HL-60 [3] = assay: Potency index, ratio of 5-fluorouracil IC50 to compound IC50 for human HL60 cells; type: functional
PC-3 [4] = assay: Potency index, ratio of 5-fluorouracil IC50 to compound IC50 for human PC3 cells; type: functional
PC-3 [5] = assay: Potency index, ratio of camptothecin IC50 to compound IC50 for human PC3 cells; type: functional

Structure (SMILES) | IC50 (HL-60 [1]) | IC50 (PC-3 [2]) | Ratio IC50 (HL-60 [3]) | Ratio IC50 (PC-3 [4]) | Ratio IC50 (PC-3 [5])
COc1cc2c(cc1OC)[C@H](Cc1ccc(Oc3c4c(cc(OC)c3OC)-c3c(OC)c(OC)c(OC)c5c3[C@H](C4)N(C)CC5)cc1)N(C)CC2 [THALIFABERINE] | 1.58 µM | 7.27 µM | – | – | –
COc1cc2c(cc1OC)[C@H](Cc1ccc(Oc3c(OC)c(OC)cc4c3cc3c5c(c(OC)c(OC)c(OC)c54)CCN3C)cc1)N(C)CC2 | 2.41 µM | 2.56 µM | – | – | –
COc1cc2c(c(O)c1OC)CC[N@+](C)([O-])[C@H]2Cc1ccc(Oc2c3c(cc(OC)c2OC)-c2c(OC)c(OC)c(OC)c4c2[C@H](C3)N(C)CC4)cc1 | 2.86 µM | 12.7 µM | – | – | –
COc1cc2c(c(O)c1OC)CCN(C)[C@H]2Cc1ccc(Oc2c(OC)c(OC)cc3c2cc2c4c(c(OC)c(OC)c(OC)c43)CCN2C)cc1 | 4.28 µM | 7.1 µM | – | – | –
COc1cc2c(c(O)c1OC)CCN(C)[C@H]2Cc1ccc(Oc2c3c(cc(OC)c2OC)-c2c(OC)c(OC)c(OC)c4c2[C@H](C3)N(C)CC4)cc1 | 1.01 µM | 2.47 µM | 2 | 9 | 3
COc1cc2c(c(Oc3ccc(C[C@H]4c5cc(OC)c(OC)c(OC)c5CC[N@@+]4(C)[O-])cc3)c1OC)C[C@H]1c3c(c(OC)c(OC)c(OC)c3-2)CCN1C | 5.05 µM | 13.4 µM | – | – | –
COc1cc2c(c(Oc3ccc(C[C@H]4c5cc(OC)c(OC)c(OC)c5CCN4C)cc3)c1OC)C[C@H]1c3c(c(OC)c(OC)c(OC)c3-2)CCN1C | 1.16 µM | 6.05 µM | – | – | –
COc1cc2c(c(O)c1OC)CCN(C)[C@H]2Cc1ccc(Oc2c3c(cc(OC)c2OC)-c2c(OC)c(OC)cc4c2[C@H](C3)N(C)CC4)cc1 | 2.1 µM | 5.85 µM | – | – | –
COc1cc2c(cc1OC)C1=Cc3c(cc(OC)c(OC)c3Oc3cc4c(cc3OC)-c3c(OC)c(OC)c(OC)c5c3[C@H](C4)N(C)CC5)CN1CC2 | 1.77 µM | 11.6 µM | – | – | –
COc1cc2c(c(O)c1OC)CC[N@@+](C)([O-])[C@H]2Cc1ccc(Oc2c3c(cc(OC)c2OC)-c2c(OC)c(OC)c(OC)c4c2[C@H](C3)N(C)CC4)cc1 | 4.57 µM | 18.7 µM | – | – | –
COc1cc2c(c(Oc3ccc(C[C@H]4c5cc(OC)c(OC)c(OC)c5CC[N@+]4(C)[O-])cc3)c1OC)C[C@H]1c3c(c(OC)c(OC)c(OC)c3-2)CCN1C | 4.21 µM | 8.35 µM | – | – | –
COc1cc2c(c(OC)c1OC)CCN(C)[C@H]2Cc1ccc(Oc2c(OC)c(OC)cc3c2cc2c4c(c(OC)c(OC)c(OC)c43)CCN2C)cc1 | 2.12 µM | 6.01 µM | – | – | –
O=c1[nH]cc(F)c(=O)[nH]1 [FLUOROURACIL] | – | 22 µM | – | – | –
COc1cc2c(cc1OC)[C@H](Cc1ccc(Oc3c(OC)c(OC)cc4c3cc3c5c(cc(OC)c(OC)c54)CCN3C)cc1)N(C)CC2 | 4.09 µM | 7.86 µM | – | – | –
COc1cc2c(cc1OC)[C@H](Cc1ccc(Oc3c4c(cc(OC)c3OC)-c3c(OC)c(OC)cc5c3[C@H](C4)N(C)CC5)cc1)N(C)CC2 | 1.44 µM | 2.72 µM | – | – | –
COc1cc2c(c3c1OCO3)CCN(C)[C@H]2Cc1ccc(Oc2c(OC)c(OC)cc3c2cc2c4c(c(OC)c(OC)c(OC)c43)CCN2C)cc1 | 1.77 µM | 3.29 µM | – | – | –
CC[C@@]1(O)C(=O)OCc2c1cc1n(c2=O)Cc2cc3ccccc3nc2-1 [CAMPTOTHECIN] | 0.92 µM | 6.96 µM | – | – | –
COc1cc2c(cc1OC)-c1cc3c(Oc4cc5c(cc4OC)-c4c(OC)c(OC)c(OC)c6c4[C@H](C5)N(C)CC6)c(OC)c(OC)cc3c(=O)n1CC2 | 10.3 µM | 3.72 µM | – | – | –
